Active and inactive are the calls of the source. The calls are words filed in the database; no cut-off is given here.
Experiments:
[1] = Half life in dog liver microsomes in presence of NADPH; type: ADME, Canis lupus familiaris, Microsome
[2] = Half life in human hepatocytes; type: ADME, cell-based, Hepatocyte
[3] = Cardiovascular toxicity in dog assessed as aortic pathology at 5 mg/kg, po for 10 days; type: organism-based, Canis lupus familiaris; conditions: in vivo, 240 h
Summary of the method: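 Exploratory toxicology studies of 10 days with daily oral dosing in rats and dogs. Cardiovascular findings, including valvulopathy and aortic pathology, were assessed.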

[4] = Clearance in Beagle dog at 1 mg/kg, iv; type: ADME, organism-based, Canis lupus familiaris; conditions: in vivo
Summary of the method: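 Male Beagle dogs, n = 2, pretreated with pentagastrin. The po dose of 5 mg/kg was in 5% ethanol, 45% PEG400 and 50% 25 mM acetate buffer pH 4.0. The iv dose of 1 mg/kg was in 5:45:50 EtOH/PEG400/saline at 1 mL/kg.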

[5] = Half life in human liver microsomes in presence of UGT/UDPGA; type: ADME, Microsome
[6] = Oral bioavailability in Beagle dog at 5 mg/kg; type: ADME, organism-based, Canis lupus familiaris; conditions: in vivo
Summary of the method: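 Male Beagle dogs (n = 2) were pretreated with pentagastrin and dosed iv at 1 mg/kg and po at 5 mg/kg. The oral vehicle was 5% ethanol, 45% PEG400 and 50% 25 mM acetate buffer pH 4.0. The iv vehicle was 5:45:50 EtOH/PEG400/saline at 1 mL/kg.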

[7] = Half life in rat liver microsomes in presence of UGT/UDPGA; type: ADME, Microsome
[8] = Metabolic stability of compound in rat liver microsomes assessed as compound remaining after 10 mins; type: ADME, Microsome; conditions: read-out: Stability
[9] = Clearance in Sprague Dawley rat at 5 mg/kg, iv; type: ADME, organism-based; conditions: in vivo
Summary of the method: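 Male Sprague–Dawley rats, n = 3, given 5 mg/kg iv or 10 mg/kg po as a PEG400 solution.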

[10] = Half life in Sprague Dawley rat at 5 mg/kg, iv; type: ADME, organism-based; conditions: in vivo
Summary of the method: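 Male Sprague–Dawley rats (n = 3) dosed iv at 5 mg/kg as a PEG400 solution, alongside a 10 mg/kg oral arm. Half-life was derived from the iv profile.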

[11] = test system: MC-38; assay: Antitumour activity against mouse MC38 cells allografted in C57Bl/6 mouse assessed as reduction in tumour growth at 3.75 mg/kg, po dosed every 3 days on and 4 days off treatment regime and cotreated with anti-PD1 at 10 mg/kg, ip every 4 days for 3 doses by digital caliper analysis; type: functional, organism-based
Summary of the method: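 MC38 cells (0.1 mL at 1 × 10^7 cells/mL) were implanted subcutaneously in the right flank of C57/BL6 mice. Randomization was at about 100 mm3, typically day 5. Oral dosing ran 3 days on, 4 days off, over 28 days. Anti-PD-1 was given at 10 mg/kg IP every 4 days for three doses, with isotype MOPC-21 IgG1 as control on the same schedule.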

[12] = target: Cytochrome P450 3A4 (Homo sapiens, UniProt P08684); assay: Inhibition of recombinant CYP3A4 (unknown origin); type: ADME
[13] = target: T1, TGF-beta receptor type-1 (Mus musculus, UniProt Q64729); assay: Inhibition of TGFbetaR1 in TGFbeta-stimulated mouse NIH3T3 cells assessed as reduction in SMAD3 phosphorylation; type: cell-based
T1 sequence (Q64729 whole entry): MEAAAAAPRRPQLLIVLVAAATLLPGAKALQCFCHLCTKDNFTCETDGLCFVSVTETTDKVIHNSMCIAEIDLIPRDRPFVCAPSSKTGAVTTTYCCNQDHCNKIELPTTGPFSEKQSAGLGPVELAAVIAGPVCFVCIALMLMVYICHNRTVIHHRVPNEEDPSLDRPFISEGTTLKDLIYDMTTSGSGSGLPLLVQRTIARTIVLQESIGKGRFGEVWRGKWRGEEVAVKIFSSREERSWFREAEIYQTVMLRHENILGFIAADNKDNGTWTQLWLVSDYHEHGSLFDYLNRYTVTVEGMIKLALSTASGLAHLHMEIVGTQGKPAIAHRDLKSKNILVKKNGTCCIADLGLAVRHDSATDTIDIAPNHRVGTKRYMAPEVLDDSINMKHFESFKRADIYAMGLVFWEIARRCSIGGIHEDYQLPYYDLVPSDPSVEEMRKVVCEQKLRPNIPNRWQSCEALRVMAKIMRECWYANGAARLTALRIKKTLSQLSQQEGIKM

[14] = test system: MC-38; assay: Induction of long-term antitumor memory response in compound-mediated tumor cured C57Bl/6 mouse allografted with mouse MC38 cells assessed as reduction in tumor growth following rechallenge with newly implanted mouse MC38 cells treated at 3.75 to 15 mg/kg, po qd for 28 days and cotreated with anti-PD1 at 10 mg/kg, ip every 4 days for 3 doses prior to MC38 cells rechallenge by digital caliper analysis; type: functional, organism-based
Summary of the method: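 Mice cured by oral dosing plus anti-PD-1 (10 mg/kg IP, every 4 days, three doses) were re-implanted with MC38 or LL2 cells. Tumor growth was compared with naive mice.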

[15] = target: T2, TGF-beta receptor type-1 (Homo sapiens, UniProt P36897); assay: Inhibition of TGFbetaR1 in anti-CD3/anti-CD28/IL-2/TGFbeta -stimulated human Treg cells assessed as downregulation of FOXP3 expression incubated for 5 days by flow cytometry analysis
T2 sequence (P36897 whole entry): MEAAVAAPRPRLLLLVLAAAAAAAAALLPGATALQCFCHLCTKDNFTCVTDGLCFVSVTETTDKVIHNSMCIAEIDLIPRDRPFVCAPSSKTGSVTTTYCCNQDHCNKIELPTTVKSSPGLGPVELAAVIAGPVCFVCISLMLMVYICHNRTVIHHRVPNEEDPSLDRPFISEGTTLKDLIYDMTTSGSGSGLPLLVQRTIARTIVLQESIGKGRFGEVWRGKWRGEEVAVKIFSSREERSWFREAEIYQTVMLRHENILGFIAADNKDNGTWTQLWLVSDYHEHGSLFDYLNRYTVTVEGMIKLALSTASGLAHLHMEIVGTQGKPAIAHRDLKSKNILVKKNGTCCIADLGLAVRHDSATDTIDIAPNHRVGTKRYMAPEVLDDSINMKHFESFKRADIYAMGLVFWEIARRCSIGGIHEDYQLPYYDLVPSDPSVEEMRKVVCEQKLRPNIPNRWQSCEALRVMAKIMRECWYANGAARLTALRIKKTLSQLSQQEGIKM

[16] = Half life in rat hepatocytes; type: ADME, cell-based, Hepatocyte
[17] = Oral bioavailability in Balb/C mouse at 10 mg/kg; type: ADME, organism-based; conditions: in vivo
Summary of the method: (§1)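 Male Balb/C mice (n = 3) dosed iv at 5 mg/kg and po at 10 mg/kg. Vehicle was 70% 25 mM acetate buffer pH 4.0, 5% ethanol and 25% PEG 400.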

[18] = Volume of distribution at steady state in Sprague Dawley rat at 5 mg/kg, iv; type: ADME, organism-based; conditions: in vivo, read-out: Vdss
Summary of the method: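 Male Sprague–Dawley rats (n = 3) received a PEG400 solution iv at 5 mg/kg and po at 10 mg/kg.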

[19] = Total AUC in Balb/C mouse at 10 mg/kg, po; type: ADME, organism-based; parameters: dose 10 mg/kg, route oral, time AUCmax; conditions: in vivo; summary of the method: as §1
[20] = Metabolic stability of compound in mouse liver microsomes assessed as compound remaining; type: ADME, Microsome
[21] = target: Cytochrome P450 2D6 (Homo sapiens, UniProt P10635); assay: Induction of recombinant CYP2D6 (unknown origin) up to 24 microM; type: ADME; conditions: recombinant enzyme
Sequence of Cytochrome P450 2D6 (P10635 whole entry): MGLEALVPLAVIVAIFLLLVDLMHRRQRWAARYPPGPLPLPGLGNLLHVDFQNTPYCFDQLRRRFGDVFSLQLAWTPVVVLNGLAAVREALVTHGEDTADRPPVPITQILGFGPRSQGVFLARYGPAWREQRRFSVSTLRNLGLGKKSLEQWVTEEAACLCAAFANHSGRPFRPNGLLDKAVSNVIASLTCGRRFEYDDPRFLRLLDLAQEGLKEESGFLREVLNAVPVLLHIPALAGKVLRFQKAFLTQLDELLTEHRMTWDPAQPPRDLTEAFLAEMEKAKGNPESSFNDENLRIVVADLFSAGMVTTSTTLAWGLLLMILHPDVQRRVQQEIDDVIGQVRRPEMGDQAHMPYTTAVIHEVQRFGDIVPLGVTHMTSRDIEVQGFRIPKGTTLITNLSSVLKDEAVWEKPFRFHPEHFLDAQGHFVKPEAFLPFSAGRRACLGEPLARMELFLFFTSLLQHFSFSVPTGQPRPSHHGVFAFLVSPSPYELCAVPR

Sequence of Cytochrome P450 3A4 (P08684 whole entry): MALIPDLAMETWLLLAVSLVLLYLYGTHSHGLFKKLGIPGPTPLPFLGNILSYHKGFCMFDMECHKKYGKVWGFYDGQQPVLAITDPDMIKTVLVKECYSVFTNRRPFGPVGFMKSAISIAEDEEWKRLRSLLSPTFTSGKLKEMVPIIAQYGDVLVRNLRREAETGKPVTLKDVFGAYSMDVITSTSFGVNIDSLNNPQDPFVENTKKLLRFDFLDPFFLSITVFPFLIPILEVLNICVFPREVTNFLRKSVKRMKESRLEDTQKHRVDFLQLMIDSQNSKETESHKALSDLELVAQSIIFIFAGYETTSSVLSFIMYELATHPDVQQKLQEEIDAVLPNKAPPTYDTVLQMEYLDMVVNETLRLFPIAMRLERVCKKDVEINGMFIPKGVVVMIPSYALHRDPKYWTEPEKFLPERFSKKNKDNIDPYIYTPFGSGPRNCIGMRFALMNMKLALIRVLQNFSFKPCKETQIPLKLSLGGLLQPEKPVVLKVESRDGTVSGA

half-life [1]: 0.617 h
half-life [2]: 0.9 h
clearance [4]: 0.384 L/h/kg
half-life [5]: > 2 h
bioavailability [6]: 93%
half-life [7]: > 2 h
remaining at 10 min [8]: 91%
clearance [9]: 0.336 L/h/kg
half-life [10]: 5.7 h
IC50 [12]: > 20 µM
IC50 [13]: 0.05 µM
IC50 [15]: 0.23 µM
half-life [16]: 5.33 h
bioavailability [17]: > 100%
Vd [18]: 2.4 L/kg
AUC [19]: 80.5 µM·h
Stability [20]: 81%
Activity [21]: Not Active
SMILES: N#Cc1cnc2ccc(-c3c(-c4ccc(F)c(Cl)c4)ncn3CCO)nn12
Activity [3]: Toxic
inhibition [11]: Active
Activity [14]: Active

— ChEMBL document CHEMBL4334552, “Discovery of BMS-986260, a Potent, Selective, and Orally Bioavailable TGFβR1 Inhibitor as an Immuno-oncology Agent” (ACS Med Chem Lett, 2020)
